This is a sample that favours compounds with a hit; in the whole collection about 2.5% have one here.
MEKK2 mut-MEK5 = signal of MEK5 binding to mutant human MEKK2 PB1 domain | bead flow cytometry, Alexa488-MEK5 binding to MEKK2 mutant | actives 0.35% (n = 290,000) | percent response, % at 10 µM; in the data active = percent response above about 24%, passing the limit was not always enough
MEKK2wt PB1 HTS = raises or lowers MEK5 binding to wildtype human MEKK2 PB1 domain | Q9Y2U5 | bead flow cytometry, Alexa488-MEK5 binding to MEKK2 WT; actives lie on both sides | binding response (% of control), % at 10 µM | actives 1.1% (n = 290,000) | AID 1531; in the data active = binding response below about 67% or above about 130%
Rce1 inhib = inhibitors of yeast Ras-converting enzyme | calls only | actives 0.27% (n = 290,000) | yeast membranes, quenched prenylated peptide cleavage fluorescence | AID 2563;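 active = fall in fluorescence gain of 50% or more versus controls, with final raw signal at or below 3038400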;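 also: plate controls were neutral control wells for no effect and wells lacking membranes for full effect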
MEKK3 PB1 HTS = modulators (inhibitors or enhancers) of MEK5 binding to human MEKK3 PB1 domain; Q99759; bead-based flow cytometry, Alexa488-MEK5 binding to MEKK3; actives lie on both sides; 0 = blocked by unlabeled MEK5, 100 = vehicle; binding response (% of control), % at 10 µM; actives 1.4% (n = 290,000);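 active = binding response more than 3 SD above or below the average of its plate-row segment, actives on both sides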;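 also: Alexa488 bead fluorescence after subtracting the streptavidin-only scavenger bead signal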
UCH37 inh = blocks the human deubiquitinase UCH37. Q9Y5K5. purified proteasome/UCH37, Ub-AMC cleavage fluorescence. inhibition, % (no concentration beside the values). actives 0.33% (n = 330,000). AID 588478;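 active = mean inhibition over replicate wells above about 20%, limit read from the data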;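 also: 0% = compound-free wells with enzyme and 100% = wells lacking proteasome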
Target sequence (Q9Y5K5 whole entry, looked up): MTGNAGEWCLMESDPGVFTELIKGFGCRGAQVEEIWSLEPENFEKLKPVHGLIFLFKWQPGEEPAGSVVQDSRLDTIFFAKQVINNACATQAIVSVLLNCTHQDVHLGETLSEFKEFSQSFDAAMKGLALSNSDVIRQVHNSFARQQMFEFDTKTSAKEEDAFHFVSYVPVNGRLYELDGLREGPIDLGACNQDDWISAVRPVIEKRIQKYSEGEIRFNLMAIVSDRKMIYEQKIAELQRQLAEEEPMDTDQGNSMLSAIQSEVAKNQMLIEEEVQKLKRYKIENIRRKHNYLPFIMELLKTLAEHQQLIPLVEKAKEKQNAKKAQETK
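system = Proteasome-associated human UCH37 deubiquitinase | amount = 0.15 nM proteasome as dispensed | medium = pH 7.4 Tris-HCl (50 mM) with ovalbumin, ATP-MgCl2, DTT | incubation = 30 min preincubation with enzyme, 25 min cleavage at room temperature | detection = AMC fluorescence 355/460 nm | read-out basis = percent inhibition | controls = no-proteasome and no-compound wells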
T cell modulator = T cell immune modulators affecting CD8 T cell-vesicle binding; 2C CD8+ T cell-vesicle binding, flow cytometry; stronger effect = lower value; response (vesicle binding), % at 7 µM; actives 0.068% (n = 330,000); AID 2052;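 active = response, share of CD8 T cells binding vesicles, and their 90th percentile fluorescence all below set limits, cut at about 80% in these data, passing the limit was not always enough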;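 also: values below 100% mean blocked vesicle binding to the CD8+ T cells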
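Incubation: binding step 1.5 h, 37 °C, antibody labelling 20 min, ice; system: murine 2C transgenic CD8+ T lymphocytes; technique: cytometric PE anti-B7-1 and Alexa647 anti-CD8 signals after 1% paraformaldehyde fixation; also added: QL9-charged Drosophila Ld/ICAM-1/B7-1 vesicles; control set: naked versus QL9-loaded vesicles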
MEKK2wt confirm = raises or lowers MEK5 binding to wildtype human MEKK2, retest. shares compounds with MEKK3 PB1 HTS. binding response (% of control), % at 10 µM. AID 1892. bead flow cytometry, Alexa488-MEK5 binding to MEKK2 WT; actives lie on both sides. actives 2.4% (n = 5,900); in the data active = binding response below about 16% or above about 210%; inactive = in between
MEKK2mut-MEK5 = signal of MEK5 binding to mutant human MEKK2, retest. shares compounds with MEKK3 PB1 HTS. actives 2% (n = 5,900). bead flow cytometry, Alexa488-MEK5 binding to MEKK2 mutant. percent response, % at 10 µM; in the data active = percent response mostly above about 71%, no sharp cut-off; inactive = mostly below about 38%;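 also: higher means compound restores mutant binding toward wildtype level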
MEKK3 confirm = MEKK3-MEK5 PB1 inhibition, single concentration confirmation; shares compounds with MEKK3 PB1 HTS; bead flow cytometry, Alexa488-MEK5 binding to MEKK3; stronger effect = lower value; binding response (% of control), % at 10 µM; actives 1.8% (n = 5,900); AID 1894;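 active = binding response below 72% of control, or above a set upper limit, though filed actives all read lower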;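 also: 100% = DMSO only wells and 0% = binding blocked by excess unlabeled MEK5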
An asterisk follows results filed as active; [ ] = dose if it differs, or a comment.

How did CCN1C(=O)/C(=C/C=C2/Sc3ccccc3N2CCO)SC1=S do in these assays?
MEKK2 mut-MEK5: -7; MEKK2wt PB1 HTS: 71; Rce1 inhib: inactive; MEKK3 PB1 HTS: 74; UCH37 inh: 9; T cell modulator: 191

How did CC(=O)N1N=C(N)SC12CCCC2 do in these assays?
MEKK2 mut-MEK5: -1; MEKK2wt PB1 HTS: 97; Rce1 inhib: inactive; MEKK3 PB1 HTS: 89; UCH37 inh: 1; T cell modulator: 140

Results for Cc1cc(C(=O)COc2ccc3ccc(=O)oc3c2)c(C)n1Cc1cccs1 ?
MEKK2 mut-MEK5: 0; MEKK2wt PB1 HTS: 105; Rce1 inhib: inactive; MEKK3 PB1 HTS: 142*; UCH37 inh: -47; T cell modulator: 332; MEKK2wt confirm: 96; MEKK2mut-MEK5: -4; MEKK3 confirm: 98

What do the screens show for `C#CCOCCOCCOCCNc1nc(N2CCN(C(=O)[C@H]([C@@H](C)CC)n3cc([C@@H](N)CO)nn3)CC2)nc(N2CCN(C(=O)[C@H](Cc3cc4ccccc4[nH]3)n3cc([C@@H](N)C(C)CC)nn3)CC2)n1` (stereo not given in full)?
MEKK2 mut-MEK5: 56*; MEKK2wt PB1 HTS: 181*; Rce1 inhib: inactive; MEKK3 PB1 HTS: 107; UCH37 inh: 4; T cell modulator: 654; MEKK2wt confirm: 175; MEKK2mut-MEK5: 87*; MEKK3 confirm: 104

What do the screens show for `C=CCOc1ccc(-c2nc3c(c(=O)[nH]c(=O)n3CCCC)n2C)cc1Br`?
MEKK2 mut-MEK5: 4; MEKK2wt PB1 HTS: 95; Rce1 inhib: inactive; MEKK3 PB1 HTS: 102; UCH37 inh: -6; T cell modulator: 121

Results for CCN(CC)S(=O)(=O)c1ccc(NC(=O)c2cccc3c2C(=O)N(CCOC)C3)cc1 ?
MEKK2 mut-MEK5: 0; MEKK2wt PB1 HTS: 108; Rce1 inhib: inactive; MEKK3 PB1 HTS: 132*; UCH37 inh: -65; T cell modulator: 193; MEKK2wt confirm: 102; MEKK2mut-MEK5: -5; MEKK3 confirm: 101

Results for Cc1ccccc1NC(=O)/C=C/c1cccc(C(F)(F)F)c1 ?
MEKK2 mut-MEK5: -8; MEKK2wt PB1 HTS: 85; Rce1 inhib: inactive; MEKK3 PB1 HTS: 85; UCH37 inh: -1; T cell modulator: 170

How did Nc1nc(N)nc(-c2cc(O)ccc2O)n1 do in these assays?
UCH37 inh: 5; T cell modulator: 490

Results for CCN1CCN(Cc2ccc(NC(=O)c3ccc(C)c(NC(=O)c4ccnnc4)c3)cc2C(F)(F)F)CC1 ?
MEKK2 mut-MEK5: -6; MEKK2wt PB1 HTS: 99; Rce1 inhib: inactive; MEKK3 PB1 HTS: 81*[inhibitor]; UCH37 inh: 3; T cell modulator: 678; MEKK2wt confirm: 112; MEKK2mut-MEK5: 5; MEKK3 confirm: 103

Results for COC(=O)c1sc(-c2ccc(C(C)(C)C)cc2)cc1NC(=O)c1ccccc1C(=O)O ?
MEKK2 mut-MEK5: -8; MEKK2wt PB1 HTS: 95; Rce1 inhib: inactive; MEKK3 PB1 HTS: 96; UCH37 inh: 4; T cell modulator: 129

How did O=C(Nc1ccc(F)cc1)OCCN1CCN(Cc2ccccc2)CCC1=O do in these assays?
MEKK2 mut-MEK5: -2; MEKK2wt PB1 HTS: 2.0*[inhibitor]; Rce1 inhib: inactive; MEKK3 PB1 HTS: 2.0*[inhibitor]; UCH37 inh: 3; T cell modulator: 385; MEKK2wt confirm: 103; MEKK2mut-MEK5: -3; MEKK3 confirm: 100

How did COc1cccc(C(=O)NC(=S)Nc2ccc(N3CCCC3)cc2)c1 do in these assays?
MEKK2 mut-MEK5: -16; MEKK2wt PB1 HTS: 91; Rce1 inhib: inactive; MEKK3 PB1 HTS: 88; UCH37 inh: 6; T cell modulator: 183

Screens as filed in PubChem BioAssay.
